The text below walks through data of PubChem BioAssay.

The source made the active and inactive calls.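 How the source made its calls, unless noted: active means GFP response above 150% of the DMSO level; inconclusive means fewer than 70 events counted for a yeast strain; inactive means the rest.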

The nature of experiment [1]: hit retest on RPL19A-GFP reporter strain – cell-based, S. cerevisiae, flow cytometry, cherry picks, mother/daughter gates, confirmation (AID 2270;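 active means GFP response below 50% of the DMSO control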). To be noted: 3 h, at 10 µM, stronger effect = lower value, 100 = same GFP as DMSO wells.
Experiment [2] in a line: yeast TOR pathway reporter LAP4-GFP change – cell-based, cherry picks, flow cytometry, mother/daughter gates, confirmation (AID 2271;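 active means GFP response above 150% of the DMSO control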;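 further: ratio of sample to DMSO plate mean so 100% equals DMSO level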). To be noted: S. cerevisiae LAP4-GFP strain, 3 h, at 10 µM, stronger effect = higher value, 100 means same as DMSO control. A digest of the protocol:
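System – GFP-fusion yeast strain · Amount – 0.2 OD600 cells · Buffer or medium – SC growth medium · Dosing – single test-compound dose, 10 µM final · Schedule – 3 h treatment at 30 °C with rotation · Detection – GFP by flow cytometry · Read-out – per-gate (all, mother, daughter) GFP response vs DMSO · Benchmarks – positive rapamycin (400 ng/mL), negative DMSO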

Experiment [3] is described as follows: TOR pathway reporter MEP2-GFP, retest of hits – S. cerevisiae, flow cytometry GFP, cherry picks, confirmation (AID 2272;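 active means GFP response above 150% of the DMSO control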;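 further: ratio of well signal to plate DMSO mean so 100% equals DMSO level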). As to conditions: S. cerevisiae MEP2-GFP strain, 3 h, at 10 µM, stronger effect = higher value.
A short description of experiment [4]: yeast AGP1-GFP fluorescence change, single-dose – cell-based, flow cytometry, S. cerevisiae, cherry picks, confirmation (AID 2273).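 Further: median GFP channel fluorescence over the whole cell population gate.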 To be noted: S. cerevisiae AGP1-GFP strain, 3 h, at 10 µM.
A short description of experiment [5]: TOR pathway CIT2 reporter hit retest – S. cerevisiae, GFP fusion, cherry picks, mother/daughter gates, confirmation (AID 2274). To be noted: S. cerevisiae CIT2-GFP strain, flow cytometry, 3 h, at 10 µM, stronger effect = higher value.
[6] abbreviates: measured here: daughter cell gate.
Where [7] appears, read: measured here: mother cell gate.
The mark [8] stands for this setting: measured here: daughter cell gate response.
[9] abbreviates: measured here: mother cell gate response.

On to `COc1ccc(C2CC(=O)C(C(c3ccc(O)cc3)C3C(=O)CC(c4ccc(OC)cc4)CC3=O)C(=O)C2)cc1` (centres undefined), for which the GFP response vs DMSO in experiment [1] is 100% (inactive); in experiment [1] (setting [6]) it was 101%; in experiment [1] (setting [7]), 101%; in experiment [3] it was 96.6% (inactive). In addition, the figures for the GFP response relative to DMSO in experiment [2], in experiment [2] (setting [8]) and in experiment [2] (setting [9]) were 93.7% (inactive), 92% and 92%, respectively. Also, the GFP response, % of DMSO in experiment [4] is 101% (inactive); in experiment [5], 110% (inactive); in experiment [5] (setting [6]), 110%; in experiment [5] (setting [7]) it was 109%.
For the compound `O=C1c2cccc3c([N+](=O)[O-])ccc(c23)C(=O)N1O`, the GFP response vs DMSO in experiment [1] was 131% (inactive); in experiment [1] (setting [6]), 136%; in experiment [1] (setting [7]) it was 124%; in experiment [3] it was 404% (active). Moreover, the results for the GFP response relative to DMSO in experiment [2], in experiment [2] (setting [8]) and in experiment [2] (setting [9]) were 249% (active), 250% and 251%, respectively. The GFP response, % of DMSO in experiment [4] was 132% (inactive); in experiment [5] it was 256% (active); in experiment [5] (setting [6]), 247%; in experiment [5] (setting [7]) it was 223%.
For the compound `O=C(N/N=C/c1ccc(OCCCF)cc1)c1cc(OCC(F)(F)F)ccc1OCC(F)(F)F`, the GFP response vs DMSO was 98% (inactive) in experiment [1], 100% in experiment [1] (setting [6]), 98.2% in experiment [1] (setting [7]) and 102% (inactive) in experiment [3]. For the same compound, the GFP response relative to DMSO in experiment [2] is 97.4% (inactive); in experiment [2] (setting [8]), 98.7%; in experiment [2] (setting [9]), 101%. The GFP response, % of DMSO in experiment [4] is 97.2% (inactive); in experiment [5], 95.2% (inactive); in experiment [5] (setting [6]), 94.8%; in experiment [5] (setting [7]), 97.7%.
On to `O=C(Nc1nc(-c2ccccc2Cl)cs1)c1cccnc1`, for which the GFP response vs DMSO in experiment [1] is 100% (inactive); in experiment [1] (setting [6]), 94.7%; in experiment [1] (setting [7]), 99.2%; in experiment [3] it was 100% (inactive). In addition, the GFP response relative to DMSO is 97.4% (inactive) in experiment [2], 95.6% in experiment [2] (setting [8]) and 99.3% in experiment [2] (setting [9]). Besides, the GFP response, % of DMSO is 89.1% (inactive) in experiment [4], 99.1% (inactive) in experiment [5], 94.8% in experiment [5] (setting [6]) and 97.7% in experiment [5] (setting [7]).
With `CC(C)Nc1nc(-c2ccccc2)nnc1-c1ccccc1`, the GFP response vs DMSO was 98.5% (inactive) in experiment [1], 98.4% in experiment [1] (setting [6]), 97.7% in experiment [1] (setting [7]) and 106% (inactive) in experiment [3]. Further, the GFP response relative to DMSO in experiment [2] was 107% (inactive); in experiment [2] (setting [8]) it was 102%; in experiment [2] (setting [9]), 109%. Besides, the GFP response, % of DMSO in experiment [4] is 96.1% (inactive); in experiment [5], 98.6% (inactive); in experiment [5] (setting [6]), 97.6%; in experiment [5] (setting [7]), 98.2%.
As to `CCc1ccc2c(c1)C1(NN=C(c3cccc4ccccc34)S1)C(=O)N2` (centres undefined), the GFP response vs DMSO is 96% (inactive) in experiment [1], 96.7% in experiment [1] (setting [6]), 93.1% in experiment [1] (setting [7]) and 97.2% (inactive) in experiment [3]. The GFP response relative to DMSO in experiment [2] is 111% (inactive); in experiment [2] (setting [8]), 105%; in experiment [2] (setting [9]), 114%. The GFP response, % of DMSO in experiment [4] was 102% (inactive); in experiment [5] it was 93.1% (inactive); in experiment [5] (setting [6]), 99.3%; in experiment [5] (setting [7]), 88.2%.
As for `O=S(=O)(c1ccc(NC(=S)N/N=C/c2cccc(Oc3ccccc3)c2)cc1)N1CCOCC1`, the GFP response vs DMSO in experiment [1] was 97.8% (inactive); in experiment [1] (setting [6]), 98.6%; in experiment [1] (setting [7]) it was 97.3%; in experiment [3], 105% (inactive). Also, the GFP response relative to DMSO in experiment [2] is 94.9% (inactive); in experiment [2] (setting [8]), 93.5%; in experiment [2] (setting [9]) it was 96.2%. In addition, the GFP response, % of DMSO in experiment [4] was 106% (inactive); in experiment [5], 102% (inactive); in experiment [5] (setting [6]), 103%; in experiment [5] (setting [7]), 103%.
For the compound `Cc1nc2ccc(Br)cn2c1C(=O)N/N=C\c1ccccc1Cl`, the GFP response vs DMSO is 95.4% (inactive) in experiment [1], 95.6% in experiment [1] (setting [6]), 96.6% in experiment [1] (setting [7]) and 96.2% (inactive) in experiment [3]. Further, the values for the GFP response relative to DMSO in experiment [2], in experiment [2] (setting [8]) and in experiment [2] (setting [9]) were 94.1% (inactive), 94.4% and 96.1%, respectively. The GFP response, % of DMSO in experiment [4] was 98% (inactive); in experiment [5], 99.7% (inactive); in experiment [5] (setting [6]), 99.1%; in experiment [5] (setting [7]) it was 99.7%.
Take `O=C1C=C(c2ccccc2)C(=O)N1Nc1ccccc1`: the GFP response vs DMSO in experiment [1] is 77.5% (inactive); in experiment [1] (setting [6]), 88.3%; in experiment [1] (setting [7]) it was 64.5%; in experiment [3], 102% (inactive). The figures for the GFP response relative to DMSO in experiment [2], in experiment [2] (setting [8]) and in experiment [2] (setting [9]) were 124% (inactive), 96% and 113%, respectively. In addition, the GFP response, % of DMSO was 78.4% (inactive) in experiment [4], 92.6% (inactive) in experiment [5], 95.4% in experiment [5] (setting [6]) and 78.3% in experiment [5] (setting [7]).
